Results taken from ChEMBL document CHEMBL3351460, “Structure-Metabolism Relationships in the Glucuronidation of d-Amino Acid Oxidase Inhibitors” (ACS Med Chem Lett, 2014).

Tests used:
[1] = Drug metabolism in mouse liver microsomes assessed as glucuronidation of compound measured as compound remaining after 60 mins by LC/MS analysis; format: ADME; details: read-out: Stability
How it was run: (§1)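 Liver microsomes (mouse or rat), 0.5 mg protein/mL, incubated at 37 °C with UDPGA (2 mM) as cofactor for glucuronidation. Parent compound remaining was quantified after 30 and 60 min and expressed as % remaining.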

[2] = Drug metabolism in mouse liver microsomes assessed as glucuronidation of compound measured as compound remaining after 30 mins by LC/MS analysis; format: ADME; details: read-out: Stability; how it was run: as §1
[3] = Drug metabolism in human liver microsomes assessed as glucuronidation of compound measured as compound remaining after 30 mins by LC/MS analysis; format: ADME; details: read-out: Stability
How it was run: (§2)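 Human liver microsomes (0.5 mg protein/mL) incubated with compound at 37 °C in the presence of UDPGA (2 mM), with a UDPGA-free control incubation. Remaining parent compound quantified after 30 and 60 min and expressed as % remaining.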

[4] = Drug metabolism in rat liver microsomes assessed as glucuronidation of compound measured as compound remaining after 60 mins by LC/MS analysis; format: ADME; details: read-out: Stability; how it was run: as §1
[5] = Drug metabolism in rat liver microsomes assessed as glucuronidation of compound measured as compound remaining after 30 mins by LC/MS analysis; format: ADME; details: read-out: Stability; how it was run: as §1
[6] = Plasma clearance in CD1 mouse at 30 mg/kg, po and 10 mg/kg, iv; format: ADME, organism-based
[7] = Oral bioavailability in CD1 mouse at 30 mg/kg; format: ADME, organism-based; details: in vivo
[8] = Drug metabolism in human liver microsomes assessed as glucuronidation of compound measured as compound remaining after 60 mins by LC/MS analysis; format: ADME; details: read-out: Stability; how it was run: as §2
[9] = target: D-amino-acid oxidase (Homo sapiens, UniProt P14920); assay: Inhibition of human D-amino acid oxidase
D-amino-acid oxidase, sequence (P14920 whole entry): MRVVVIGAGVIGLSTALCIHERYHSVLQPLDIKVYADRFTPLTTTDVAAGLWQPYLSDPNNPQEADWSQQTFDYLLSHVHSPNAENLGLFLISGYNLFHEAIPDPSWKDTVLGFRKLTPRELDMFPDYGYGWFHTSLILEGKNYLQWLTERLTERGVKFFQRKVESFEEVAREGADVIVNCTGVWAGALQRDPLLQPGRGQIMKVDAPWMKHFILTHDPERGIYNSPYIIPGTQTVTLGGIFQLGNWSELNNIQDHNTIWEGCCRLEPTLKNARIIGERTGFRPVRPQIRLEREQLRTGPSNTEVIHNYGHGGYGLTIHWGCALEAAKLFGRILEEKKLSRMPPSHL

remaining at 1 h [1] [%]	remaining at 0.5 h [2] [%]	Structure (SMILES)	other results
< 1	< 1	O=c1[nH]c2ccccc2cc1O	
< 1	< 1	O=c1[nH]c2c(F)cc(F)cc2n1O	
3	5	O=c1[nH]cc(CCc2ccccc2)cc1O	
59	77	O=c1[nH]nc(CCc2cc(F)cc(F)c2)cc1O	remaining at 0.5 h [3]: 81%; remaining at 1 h [4]: 51%; remaining at 0.5 h [5]: 69%; clearance [6]: 39 mL/min/kg; bioavailability [7]: 31%; remaining at 1 h [8]: 62%
5	20	O=c1cc(CSc2ccc(Cl)c(Cl)c2)occ1O	
102	103	O=C(O)c1cc(CCc2ccc(Cl)cc2)n[nH]1	IC50 [9]: < 1 µM
78	92	Cc1cc(C(=O)O)n[nH]1	
< 1	< 1	O=c1[nH]c2cc(F)ccc2cc1O	remaining at 1 h [4]: < 1%; remaining at 0.5 h [5]: < 1%
33	58	Oc1noc2cc(Cl)ccc12	
< 1	< 1	O=c1[nH]c2cccc(Cl)c2cc1O	remaining at 1 h [4]: < 1%; remaining at 0.5 h [5]: < 1%
100	98	O=C(O)c1cc2sccc2[nH]1	
< 1	< 1	O=c1oc2ccccc2cc1O [3-HYDROXYCOUMARIN]	
